Data published in ChEMBL document CHEMBL1155468, “Syntheses and evaluation of anticonvulsant profile and teratogenicity of novel amide derivatives of branched aliphatic carboxylic acids with 4-aminobenzensulfonamide” (J Med Chem, 2010).
The source made the active and inactive calls. No cut-off for these calls is given here.

Experiments:
Mus musculus [1] = test: Anticonvulsant activity in CF1 albino mouse assessed as inhibition of subcutaneous pentylenetetrazole-induced seizures at 30 mg/kg, ip after 0.5 hrs; format: functional, organism-based; design: dose 30 mg/kg
In short: (§1)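 Adult male CF no. 1 albino mice (18-25 g) dosed ip with compound suspended in 0.5% methylcellulose (0.01 mL/g). Convulsant: pentylenetetrazol dissolved in 0.9% saline as a 0.85% solution for mice, given subcutaneously.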

Mus musculus [2] = test: Anticonvulsant activity in CF1 albino mouse assessed as inhibition of subcutaneous pentylenetetrazole-induced seizures at 100 mg/kg, ip after 0.5 hrs; format: functional, organism-based; design: dose 100 mg/kg; in short: as §1
Mus musculus [3] = test: Anticonvulsant activity in CF1 albino mouse assessed as inhibition of subcutaneous pentylenetetrazole-induced seizures at 300 mg/kg, ip after 0.5 hrs; format: functional, organism-based; design: dose 300 mg/kg; in short: as §1
Mus musculus [4] = test: Anticonvulsant activity in CF1 albino mouse assessed as inhibition of subcutaneous pentylenetetrazole-induced seizures at 30 mg/kg, ip after 4 hrs; format: functional, organism-based; design: dose 30 mg/kg; in short: as §1
Mus musculus [5] = test: Anticonvulsant activity in CF1 albino mouse assessed as inhibition of subcutaneous pentylenetetrazole-induced seizures at 100 mg/kg, ip after 4 hrs; format: functional, organism-based; design: dose 100 mg/kg; in short: as §1
Mus musculus [6] = test: Teratogenic effect in SWV mouse assessed as resorptions at 141 mg/kg, ip administered on morning of day 8 of gestation; format: toxicity, organism-based; design: dose 141 mg/kg, route intraperitoneal; conditions: in vivo
In short: (§2)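 SWV inbred mice: two-month-old nulligravid females mated overnight with males and checked for vaginal plugs next morning; gestation onset taken as 10 p.m. the previous night. On gestation day 8.5 each dam got one ip injection, 0.55–2.7 mmol/kg, in 25% aqueous Cremophor EL (vehicle controls dosed alike), 10 μL/g body weight. Litters and implants tallied; resorptions and live fetuses reported as counts with percentages.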

Mus musculus [7] = test: Teratogenic effect in SWV mouse assessed as resorptions at 462 mg/kg, ip administered on morning of day 8 of gestation; format: toxicity, organism-based; design: dose 462 mg/kg, route intraperitoneal; conditions: in vivo; in short: as §2
Mus musculus [8] = test: Teratogenic effect in SWV mouse assessed as resorptions at 279 mg/kg, ip administered on morning of day 8 of gestation; format: toxicity, organism-based; design: dose 279 mg/kg, route intraperitoneal; conditions: in vivo; in short: as §2
Mus musculus [9] = test: Teratogenic effect in SWV mouse assessed as fetuses with neural tube deffects at 462 mg/kg, ip administered on morning of day 8 of gestation; format: toxicity, organism-based; design: dose 462 mg/kg, route intraperitoneal; conditions: in vivo
In short: (§3)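 Two-month-old nulligravid SWV females were mated overnight and checked for vaginal plugs the next morning; gestation onset was set at 10 p.m. the previous night. On gestation day 8.5, each dam received a single ip injection (0.55-2.7 mmol/kg range) or vehicle (25% aqueous Cremophor EL) at 10 μL/g body weight. Litters were scored for implants, resorptions, live and dead fetuses, and fetuses with neural tube defects.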

Mus musculus [10] = test: Teratogenic effect in SWV mouse assessed as fetuses with neural tube deffects at 279 mg/kg, ip administered on morning of day 8 of gestation; format: toxicity, organism-based; design: dose 279 mg/kg, route intraperitoneal; conditions: in vivo; in short: as §3
Mus musculus [11] = test: Teratogenic effect in SWV mouse assessed as live fetuses at 141 mg/kg, ip administered on morning of day 8 of gestation; format: toxicity, organism-based; design: dose 141 mg/kg, route intraperitoneal; conditions: in vivo; in short: as §3
Mus musculus [12] = test: Teratogenic effect in SWV mouse assessed as live fetuses at 462 mg/kg, ip administered on morning of day 8 of gestation; format: toxicity, organism-based; design: dose 462 mg/kg, route intraperitoneal; conditions: in vivo; in short: as §2
Mus musculus [13] = test: Teratogenic effect in SWV mouse assessed as live fetuses at 279 mg/kg, ip administered on morning of day 8 of gestation; format: toxicity, organism-based; design: dose 279 mg/kg, route intraperitoneal; conditions: in vivo; in short: as §3
Mus musculus [14] = test: Anticonvulsant activity in CF1 albino mouse assessed as inhibition of maximal electroshock-induced seizures at 30 mg/kg, ip after 0.5 hrs; format: functional, organism-based; design: dose 30 mg/kg
In short: (§4)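 Test compounds suspended in 0.5% methylcellulose and given ip to adult male CF no. 1 albino mice (18-25 g) at 0.01 mL/g body weight before maximal electroshock challenge.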

Mus musculus [15] = test: Anticonvulsant activity in CF1 albino mouse assessed as inhibition of maximal electroshock-induced seizures at 100 mg/kg, ip after 0.5 hrs; format: functional, organism-based; design: dose 100 mg/kg; in short: as §4
Mus musculus [16] = test: Anticonvulsant activity in CF1 albino mouse assessed as inhibition of maximal electroshock-induced seizures at 300 mg/kg, ip after 0.5 hrs; format: functional, organism-based; design: dose 300 mg/kg; in short: as §4
Mus musculus [17] = test: Anticonvulsant activity in CF1 albino mouse assessed as inhibition of maximal electroshock-induced seizures at 30 mg/kg, ip after 4 hrs; format: functional, organism-based; design: dose 30 mg/kg; in short: as §4
Mus musculus [18] = test: Anticonvulsant activity in CF1 albino mouse assessed as inhibition of maximal electroshock-induced seizures at 100 mg/kg, ip after 4 hrs; format: functional, organism-based; design: dose 100 mg/kg; in short: as §4
Mus musculus [19] = test: Anticonvulsant activity in CF1 albino mouse assessed as inhibition of maximal electroshock-induced seizures at 300 mg/kg, ip after 4 hrs; format: functional, organism-based; design: dose 300 mg/kg; in short: as §4
Mus musculus [20] = test: Anticonvulsant activity in CF1 albino mouse assessed as inhibition of subcutaneous pentylenetetrazole-induced seizures at 300 mg/kg, ip after 4 hrs; format: functional, organism-based; design: dose 300 mg/kg; in short: as §1
Mus musculus [21] = test: Neurotoxicity in CF1 albino mouse assessed as motor impairment at 30 mg/kg, ip after 4 hrs; format: toxicity, organism-based; design: dose 30 mg/kg, route intraperitoneal; conditions: in vivo
Mus musculus [22] = test: Neurotoxicity in CF1 albino mouse assessed as motor impairment at 100 mg/kg, ip after 4 hrs; format: toxicity, organism-based; design: dose 100 mg/kg, route intraperitoneal; conditions: in vivo
Mus musculus [23] = test: Neurotoxicity in CF1 albino mouse assessed as motor impairment at 300 mg/kg, ip after 4 hrs; format: toxicity, organism-based; design: dose 300 mg/kg, route intraperitoneal; conditions: in vivo
Rattus norvegicus [24] = species on record: Rattus norvegicus; test: Protective index, ratio of TD50 for rat to ED50 for maximal electroshock-induced rat seizure model
Rattus norvegicus [25] = test: Neurotoxicity in Sprague-Dawley rat assessed as motor impairment at 30 mg/kg, po after 0.25 to 4 hrs; conditions: in vivo
Rattus norvegicus [26] = test: Anticonvulsant activity in po dosed rat assessed as inhibition of maximal electroshock-induced seizures
Rattus norvegicus [27] = test: Anticonvulsant activity in Sprague-Dawley rat assessed as inhibition of maximal electroshock-induced seizures at 30 mg/kg, po after 1 hr
Rattus norvegicus [28] = test: Anticonvulsant activity in Sprague-Dawley rat assessed as inhibition of maximal electroshock-induced seizures at 30 mg/kg, po after 2 hrs
Rattus norvegicus [29] = test: Anticonvulsant activity in Sprague-Dawley rat assessed as inhibition of maximal electroshock-induced seizures at 30 mg/kg, po after 4 hrs

In the case of CCC(C)C(=O)Nc1ccc(S(N)(=O)=O)cc1 (centres undefined), the Activity (Mus musculus [1]) is reported as “inactive”, the Activity (Mus musculus [2]) is reported as “inactive” and the Activity (Mus musculus [3]) is reported as “inactive”. For the same molecule, the Activity (Mus musculus [4]) was “inactive”, the Activity (Mus musculus [5]) was “inactive” and the Activity (Mus musculus [6]) was 8.2%. It also gave an Activity (Mus musculus [7]) of 49.1%, an Activity (Mus musculus [8]) of 8.8% and an Activity (Mus musculus [9]) of 25.4%. It also gave an Activity (Mus musculus [10]) of 4.4%, an Activity (Mus musculus [11]) of 91.8% and an Activity (Mus musculus [12]) of 50.9%. The Activity (Mus musculus [13]) was 91.2%, the Activity (Mus musculus [14]) was “Active” and the Activity (Mus musculus [15]) was “Active”. For the same molecule, the Activity (Mus musculus [16]) was “Active”, the Activity (Mus musculus [17]) was “Active” and the Activity (Mus musculus [18]) was “Active”. The Activity (Mus musculus [19]) was “Active”, the Activity (Mus musculus [20]) was “inactive” and the Activity (Mus musculus [21]) was “Non-toxic”. The Activity (Mus musculus [22]) was “Non-toxic”, the Activity (Mus musculus [23]) was “Non-toxic” and the “Ratio TD50/ED50” value (Rattus norvegicus [24]) was >65.7. The Activity (Rattus norvegicus [25]) was “Non-toxic”, the ED50 (Rattus norvegicus [26]) was 7.6 mg/kg and the Activity (Rattus norvegicus [27]) was “Active”. For the same molecule, the Activity (Rattus norvegicus [28]) was “Active” and the Activity (Rattus norvegicus [29]) was “Active”.
